Test results published in ChEMBL document CHEMBL3596099, “Strong positive cooperativity in binding to the A3T3 repeat by Hoechst 33258 derivatives attaching the quinoline units at the end of a branched linker” (Bioorg Med Chem, 2015).
The source made the active and inactive calls. The rule behind the calls is not given here.

Tests used:
Type in all cases: nucleic-acid assay
Nucleic Acid [1] = assay: Binding affinity to A3T3 repeat containing DNA5(3) (unknown origin) assessed as cooperativity with DNA at 10 nM by fluorescence titration based McGhee-von Hippel analysis
How it was run: (§1)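 Ligand at 10 nM in 3.0 mM HEPES, 3.0 mM NaCl, pH 7.0 is stirred 4 h at room temperature in a quartz cell. DNA is added in aliquots, 0–0.8 μM (0–4 μM in A3T3), with 1 h stirring after each addition. Fluorescence is read with 363 nm excitation at 25 °C and ΔF is plotted against A3T3 concentration. Data are fitted to a two-mode (high/low affinity) model. McGhee–von Hippel analysis then gives n, K and ω.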

Nucleic Acid [2] = assay: Binding affinity to A3T3 repeat containing DNA5(3) (unknown origin) assessed as association constant for changes at 275 nm at 0 to 4 uM by CD spectroscopy
Nucleic Acid [3] = assay: Binding affinity to A3T3 repeat containing DNA5(3) (unknown origin) at 0 to 4 uM by CD spectroscopy
Nucleic Acid [4] = assay: Binding affinity to A3T3 repeat containing DNA5(3) (unknown origin) assessed as Hoechst region-induced shift to longer wavelength (372.5 to 384.5 nm) with increase in intensity at 5 uM by UV-vis spectroscopy
How it was run: (§2)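 UV–vis spectra of 5 μM ligand with or without DNA5(3), in 3.0 mM HEPES, 3.0 mM NaCl, pH 7.0, 25 °C. Samples are stirred 7 h at room temperature before measurement. Band shifts and % absorbance change are recorded for the Hoechst and quinoline regions.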

Nucleic Acid [5] = assay: Binding affinity to A3T3 repeat containing DNA5(3) (unknown origin) assessed as association constant for changes at 327 nm at 0 to 4 uM by CD spectroscopy
Nucleic Acid [6] = assay: Binding affinity to A3T3 repeat containing DNA5(3) (unknown origin) assessed as quinoline region-induced shift to shorter wavelength (328.5 to 326.5 nm) with % increase in intensity at 5 uM by UV-vis spectroscopy; how it was run: as §2
Nucleic Acid [7] = assay: Binding affinity to A3T3 repeat containing DNA1 (unknown origin) at 10 uM by CD spectroscopy
How it was run: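 CD spectrum of DNA1 (5 μM in A3T3) recorded alone and with ligand at 10 μM (2 equiv relative to A3T3).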

Nucleic Acid [8] = assay: Binding affinity to A3T3 repeat containing DNA5(3) (unknown origin) at 5 uM by UV-vis spectroscopy; how it was run: as §2
Nucleic Acid [9] = assay: Binding affinity to A3T3 repeat not-containing DNA0 (unknown origin) assessed as increase in fluorescence intensity at 10 nM by fluorescence titration method; how it was run: as §1

CN1CCN(c2cc(C(=O)NCCN(CCC(=O)NCCOCCOCCNC(=O)COc3ccc4ccccc4c3)CCC(=O)NCCOCCOCCNC(=O)COc3ccc4ccccc4c3)c3nc(-c4ccc5nc(-c6ccc(O)cc6)[nH]c5c4)[nH]c3c2)CC1
Activity (Nucleic Acid [1]): Active

CN1CCN(c2cc(C(=O)NCCN(CCC(=O)NCCOCCOCCNC(=O)COc3cccnc3)CCC(=O)NCCOCCOCCNC(=O)COc3cccnc3)c3nc(-c4ccc5nc(-c6ccc(O)cc6)[nH]c5c4)[nH]c3c2)CC1
Activity (Nucleic Acid [1]): inactive

CN1CCN(c2cc(C(=O)NCCN(CCC(=O)NCCOCCOCCNC(=O)COc3ccc4cnccc4c3)CCC(=O)NCCOCCOCCNC(=O)COc3ccc4cnccc4c3)c3nc(-c4ccc5nc(-c6ccc(O)cc6)[nH]c5c4)[nH]c3c2)CC1
Activity (Nucleic Acid [1]): Active

CN1CCN(c2cc(C(=O)NCCN(CCC(=O)NCCOCCOCCNC(=O)COc3ccc4ncccc4c3)CCC(=O)NCCOCCOCCNC(=O)COc3ccc4ncccc4c3)c3nc(-c4ccc5nc(-c6ccc(O)cc6)[nH]c5c4)[nH]c3c2)CC1
K (Nucleic Acid [2]): 6.5 ×10⁶ /M
Activity (Nucleic Acid [3]): Active
Activity (Nucleic Acid [4]): 50%
K (Nucleic Acid [5]): 3.9 ×10⁵ /M
Activity (Nucleic Acid [1]): Active
Activity (Nucleic Acid [6]): 43%
Activity (Nucleic Acid [7]): inactive
Activity (Nucleic Acid [8]): Active
Activity (Nucleic Acid [9]): inactive

CN1CCN(c2cc(C(=O)NCCN(CCC(=O)NCCOCCOCCNC(=O)COc3ccc4ncccc4c3Br)CCC(=O)NCCOCCOCCNC(=O)COc3ccc4ncccc4c3Br)c3nc(-c4ccc5nc(-c6ccc(O)cc6)[nH]c5c4)[nH]c3c2)CC1
Activity (Nucleic Acid [8]): inactive

CN1CCN(c2cc(C(=O)NCCN(CCC(=O)NCCOCCOCCNC(=O)COc3ccc4ccccc4n3)CCC(=O)NCCOCCOCCNC(=O)COc3ccc4ccccc4n3)c3nc(-c4ccc5nc(-c6ccc(O)cc6)[nH]c5c4)[nH]c3c2)CC1
Activity (Nucleic Acid [1]): inactive

CN1CCN(c2cc(C(=O)NCCN(CCC(=O)NCCNC(=O)COc3ccc4ncccc4c3)CCC(=O)NCCNC(=O)COc3ccc4ncccc4c3)c3nc(-c4ccc5nc(-c6ccc(O)cc6)[nH]c5c4)[nH]c3c2)CC1
Activity (Nucleic Acid [1]): inactive

CN1CCN(c2cc(C(=O)NCCN(CCC(=O)NCCOCCOCC(=O)NCCOCCOCCNC(=O)COc3ccc4ncccc4c3)CCC(=O)NCCOCCOCC(=O)NCCOCCOCCNC(=O)COc3ccc4ncccc4c3)c3nc(-c4ccc5nc(-c6ccc(O)cc6)[nH]c5c4)[nH]c3c2)CC1
Activity (Nucleic Acid [1]): inactive

CN1CCN(c2cc(C(=O)NCCN(CCC(=O)NCCOCCOCCNC(=O)COc3ccc4nccnc4c3)CCC(=O)NCCOCCOCCNC(=O)COc3ccc4nccnc4c3)c3nc(-c4ccc5nc(-c6ccc(O)cc6)[nH]c5c4)[nH]c3c2)CC1
Activity (Nucleic Acid [1]): inactive
